Source: ChEMBL document CHEMBL3853270, “Influence of Birch Bark Triterpenes on Keratinocytes and Fibroblasts from Diabetic and Nondiabetic Donors” (2016)
The source made the active and inactive calls.

Legend:
Keratinocyte = experiment: Effect on actin cytoskeleton in human diabetic primary keratinocytes assessed as formation of cellular protrusions at 10 nM after 2 hrs by rhodamine phalloidin-staining based fluorescence microscopic analysis; assay type: functional
How it was run: (§1)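 Subconfluent cells on glass coverslips, collagen type I coated for fibroblasts; keratinocytes starved 2 days before stimulation. Exposure 2 h, then rhodamine-phalloidin staining (1:25 in PBS) and fluorescence microscopy. Controls were DMSO as solvent and PDGF (fibroblasts) or CNF1 (keratinocytes). Where used, p38-MAPK inhibitor LN 950 (100 nM) was added 30 min beforehand.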

Fibroblast [1] = experiment: Effect on actin cytoskeleton in human diabetic primary fibroblasts assessed as formation of thin elongated cellular body at 10 nM after 2 hrs by rhodamine phalloidin-staining based fluorescence microscopic analysis; assay type: functional; how it was run: as §1
Fibroblast [2] = experiment: Effect on actin cytoskeleton in human non-diabetic primary fibroblasts assessed as formation of thin elongated cellular body at 10 nM after 2 hrs by rhodamine phalloidin-staining based fluorescence microscopic analysis; assay type: functional; how it was run: as §1
Fibroblast [3] = experiment: Effect on actin cytoskeleton in human non-diabetic primary fibroblasts assessed as formation of thin elongated cellular body at 10 nM after 2 hrs in presence of p-38 MAPK inhibitor LN 950 by rhodamine phalloidin-staining based fluorescence microscopic analysis; assay type: functional; how it was run: as §1
[4] = biological target: Transforming protein RhoA (Homo sapiens) (UniProt P61586); experiment: Activation of RhoA in human diabetic primary keratinocytes at 10 nM after 3 hrs by immunoblot method
Chain of Transforming protein RhoA (Homo sapiens) (P61586 whole entry): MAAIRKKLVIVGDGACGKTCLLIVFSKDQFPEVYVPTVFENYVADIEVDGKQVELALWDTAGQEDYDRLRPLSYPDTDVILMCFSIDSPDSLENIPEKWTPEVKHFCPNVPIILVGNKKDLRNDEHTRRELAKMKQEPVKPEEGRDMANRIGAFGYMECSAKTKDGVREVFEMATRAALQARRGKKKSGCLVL
How it was run: (§2)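 Keratinocytes from a diabetic adult donor; incubation 3 h for RhoA, 20 min for Cdc42 and Rac1. Lysates made in glycerol/Tris pH 7.4/NaCl/NP-40/MgCl2/PMSF buffer, spun at 4 °C. Active GTP-bound form pulled down on glutathione-sepharose with GST-Rhotekin (RhoA) or GST-PAK (Cdc42, Rac1) for 1 h at 4 °C. Total and pulled-down protein read by immunoblot with ECL; n = 3.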

[5] = biological target: Cell division control protein 42 homolog (Homo sapiens) (UniProt P60953); experiment: Activation of Cdc42 in human diabetic primary keratinocytes at 10 nM after 20 mins by immunoblot method; how it was run: as §2
Chain of Cell division control protein 42 homolog (Homo sapiens) (P60953 whole entry, looked up): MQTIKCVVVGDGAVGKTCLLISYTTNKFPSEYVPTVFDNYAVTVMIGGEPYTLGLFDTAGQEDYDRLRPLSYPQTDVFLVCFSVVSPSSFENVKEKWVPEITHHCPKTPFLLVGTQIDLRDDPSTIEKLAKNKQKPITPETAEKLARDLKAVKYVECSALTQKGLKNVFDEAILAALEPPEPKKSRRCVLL

[6] = biological target: Ras-related C3 botulinum toxin substrate 1 (Homo sapiens) (UniProt P63000); experiment: Activation of Rac1 in human diabetic primary keratinocytes at 10 nM after 20 mins by immunoblot method
How it was run: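 Primary keratinocytes from a diabetic adult donor (NHK-d), exposed 20 min. Lysed in glycerol/Tris pH 7.4/NaCl/NP-40/MgCl2/PMSF buffer and cleared at 4 °C. Supernatant incubated 1 h at 4 °C with glutathione-sepharose beads carrying GST-PAK to pull down active GTP-bound Rac1. Blotted on a 13% gel, probed with anti-Rac1 (1:2.000) and detected by ECL; total Rac1 also measured. CNF1 (2 nM) positive control, n = 3.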

Fibroblast [7] = experiment: Induction of shape change of actin cytoskeleton in human diabetic primary fibroblasts at 10 nM after 2 hrs by rhodamine phalloidin-staining based fluorescence microscopic analysis; assay type: functional
Fibroblast [8] = experiment: Induction of shape change of actin cytoskeleton in human non-diabetic primary fibroblasts at 10 nM after 2 hrs by rhodamine phalloidin-staining based fluorescence microscopic analysis; assay type: functional

Measured: Activity

C=C(C)[C@@H]1CC[C@]2(C)CC[C@]3(C)[C@H](CC[C@@H]4[C@@]5(C)CC[C@H](O)C(C)(C)[C@@H]5CC[C@]43C)[C@@H]12
not listed: Fibroblast [7] | Fibroblast [8]
active: all other assays above

C=C(C)[C@@H]1CC[C@]2(C(=O)O)CC[C@]3(C)[C@H](CC[C@@H]4[C@@]5(C)CC[C@H](O)C(C)(C)[C@@H]5CC[C@]43C)[C@@H]12
active: Fibroblast [7] | Fibroblast [8]
